These results are taken from ChEMBL document CHEMBL4196022, “Alkynyl-containing phenylthiazoles: Systemically active antibacterial agents effective against methicillin-resistant Staphylococcus aureus (MRSA)” (Eur J Med Chem, 2018).

Series [1] concerns Staphylococcus aureus. Briefly: Antibacterial activity against vancomycin-resistant Staphylococcus aureus VRS12 after 20 hrs by broth microdilution assay. In kind it is functional. The following applies: VRS12, 20 h. A digest of the protocol: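 Broth microdilution per CLSI in cation-adjusted Mueller Hinton broth. Compounds serially diluted, in triplicate. Incubation at 37 °C for at least 20 hours. MIC taken as the lowest concentration with no visible bacterial growth.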
A general note: Broth dilution looks for growth in wells or tubes with falling amounts of substance.

Series [2] concerns Staphylococcus aureus. The series can be described thus: Bactericidal activity against methicillin resistant vancomycin-resistant Staphylococcus aureus VRS12 up to 18 hrs by broth microdilution assay. In kind it is functional. The conditions noted are these: VRS12, 18 h, read-out: MBC99.9. A digest of the protocol:
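MBC set up from the MIC plates. Aliquots from wells with no growth spotted onto tryptic soy agar and incubated at 37 °C for at least 18 hours. MBC taken as the lowest concentration giving 99.9% inhibition of bacterial growth.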

In series [3] the test system is Staphylococcus aureus. The series can be described thus: Bactericidal activity against methicillin-resistant Staphylococcus aureus NRS123 (USA400) at 4 times MIC after 24 hrs by time kill assay. The format is functional, organism-based.
Series [4] deals with Staphylococcus aureus. The series can be described thus: Antibacterial activity against methicillin-resistant Staphylococcus aureus NRS123 (USA400) infected in mouse J774 cells at 4 ug/ml after 24 hrs. The format is functional, organism-based. A digest of the protocol: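 J774 macrophages grown in DMEM with 10% FBS at 37 °C, 5% CO2. Infected with USA400 at MOI ~100:1 for 1 h, then washed with gentamicin 50 μg/mL. Treated in triplicate wells for 24 h, washed with gentamicin again and lysed with 0.1% Triton X-100. Lysate plated on tryptic soy agar for 18–22 h; CFU/mL counted.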

The test system of series [5] is Staphylococcus aureus. The series can be described thus: Antibacterial activity against methicillin-resistant Staphylococcus aureus USA300 infected in Caenorhabditis elegans AU37 assessed as reduction in bacterial burden at 20 ug/ml after 18 hrs relative to control. In kind it is functional. Put shortly: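 L4-stage C. elegans AU37 infected on USA300 lawns for 6 h and washed with M9 buffer. 25–30 worms per well exposed to 20 μg/mL for 18 h, in triplicate. Worms then lysed and plated on TSA with 5 μg/mL nalidixic acid for 17 h at 37 °C. CFU per worm expressed as % reduction versus PBS.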

A short description of series [6]: Induction of proton motive force collapse in Escherichia coli inverted membrane vesicle in presence of ATP-driven PMF generation system by ACMA-based fluorescence assay. In kind it is functional, cell membranes. Put shortly:
(§1)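 E. coli inverted membrane vesicles had proton motive force generated either by ATP or by succinate/O2. PMF collapse was followed as a dose response to give EC50, with CCCP as the reference uncoupler.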

Series [7] can be described thus: Induction of proton motive force collapse in Escherichia coli inverted membrane vesicle in presence of succinate/O2-driven PMF generation system by ACMA-based fluorescence assay. The format is functional, cell membranes. Put shortly:
as §1

The nature of series [8]: Apparent permeability from apical to basolateral side in human Caco2 cells at 10 uM after 60 mins by LC-MS/MS analysis. The conditions noted are these: caco-2, 1 h. In kind it is ADME, cell-based. A digest of the protocol: (§2)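 Caco-2 monolayers were seeded at 1 × 10^5 cells/cm2 and differentiated for three weeks. Test article was at 10 μM (1% DMSO) in HBSS-MES pH 6.5 or HBSS-HEPES pH 7.4 and added to the donor side. Incubation ran 60 min (A→B) or 40 min (B→A), and receiver buffer was analysed by LC/MS/MS. Lucifer yellow and fluorescein checked monolayer integrity. Efflux ratio = Papp(B→A)/Papp(A→B).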

The nature of series [9]: Apparent permeability from basolateral to apical side in human Caco2 cells at 10 uM after 60 mins by LC-MS/MS analysis. The format is ADME, cell-based. The following applies: caco-2, 1 h.
The nature of series [10]: Efflux ratio of apparent permeability in human Caco2 cells at 10 uM after 60 mins by LC-MS/MS analysis. In kind it is ADME, cell-based. The following applies: caco-2, 1 h. A digest of the protocol:
as §2
A general note: Caco-2 cells form a polarised layer with tight junctions and transporters.

The structures appear in SMILES notation. Converted amounts (≈) assume the structure as drawn. The source made the active and inactive calls.

The term MIC denotes the smallest concentration in the dilution series that meets the test's criterion for growth inhibition. Read a high MIC as a need for much substance. In turn, `CN[C@H](CC(C)C)C(=O)N[C@H]1C(=O)N[C@@H](CC(N)=O)C(=O)N[C@H]2C(=O)N[C@H]3C(=O)N[C@H](C(=O)N[C@H](C(=O)O)c4cc(O)cc(O)c4-c4cc3ccc4O)[C@H](O)c3ccc(c(Cl)c3)Oc3cc2cc(c3O[C@@H]2O[C@H](CO)[C@@H](O)[C@H](O)[C@H]2O[C@H]2C[C@](C)(N)[C@H](O)[C@H](C)O2)Oc2ccc(cc2Cl)[C@H]1O` [VANCOMYCIN] yielded an MIC against Staphylococcus aureus [1] of 16 µg/mL (≈ 11 µM). Further, the MBC with Staphylococcus aureus [2] amounted to 256 µg/mL (≈ 177 µM). Further, the result in the series on Staphylococcus aureus [3] and in the series on Staphylococcus aureus [5] was Active. In addition, the result in the series with Staphylococcus aureus [4] was inactive.

The term EC50 denotes the concentration needed to bring the measured effect to its halfway point. Regarding `N#CC(C#N)=NNc1cccc(Cl)c1` [CARBONYL CYANIDE M-CHLOROPHENYLHYDRAZONE], the EC50 in series [6] is 470 nM; in series [7] it was 210 nM.

As a reminder, the Papp is the rate of passage across a membrane or cell layer, normalised by area and donor concentration. As to `CNC(=C[N+](=O)[O-])NCCSCc1ccc(CN(C)C)o1` [RANITIDINE], the values for the Papp in series [8] and in series [9] were 0.27 ×10⁻⁶ cm/s and 1.71 ×10⁻⁶ cm/s, respectively. In series [10], the Ratio is recorded as 6.3.
